Screens deposited in PubChem BioAssay by The Scripps Research Institute Molecular Screening Center.
M5 PAM – potentiates acetylcholine response at human M5 receptor; CHO-K1 hM5, Fluo-8 calcium, ACh EC20 PAM; 0% = ACh EC20, 100% = ACh EC100; activation, % at 3 µM; hit rate 0.3% among 360,000;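 active = activation above the run cutoff, the mean activation of all test compounds plus 3 SD, cut at about 18% in these data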
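system = human M5 receptor in CHO-K1 cells | compound = one concentration, 3 µM final (nominal) | schedule = Post-acetylcholine fluorescence recording 140 s | signal = Fluo-8 calcium dye fluorescence, kinetic read | benchmarks = low control EC20 acetylcholine (0%), high control EC100 acetylcholine (100%) | repeats = singlicate, one well per test compound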
M5 ag – CHRM5 agonism in calcium assay | hit rate 0.19% among 360,000 | activation, % at 3 µM | CHO-K1 hM5 cells, Fluo-8 calcium fluorescence; 0% DMSO wells, 100% maximal acetylcholine response | P08912 | AID 624037;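 active = activation above the run's mean over test compounds plus 3 SD, cut at about 23% in these data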;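 also: signal is peak over basal fluorescence ratio across the kinetic read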
CHRM4 agonist – CHRM4 agonism in calcium assay; P08173; CHO-K1 hM4/Gqi5, Fluo-8 calcium fluorescence; vehicle 0%, full acetylcholine response 100%; activation, % at 3 µM; hit rate 0.14% among 360,000;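 active = activation above the run mean over all test wells plus 3 SD, cut at about 32% in these data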;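 also: peak over basal fluorescence ratio per well then scaled between controls; 0% = DMSO wells and 100% = acetylcholine at EC100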
Target sequence (P08173 whole entry, looked up): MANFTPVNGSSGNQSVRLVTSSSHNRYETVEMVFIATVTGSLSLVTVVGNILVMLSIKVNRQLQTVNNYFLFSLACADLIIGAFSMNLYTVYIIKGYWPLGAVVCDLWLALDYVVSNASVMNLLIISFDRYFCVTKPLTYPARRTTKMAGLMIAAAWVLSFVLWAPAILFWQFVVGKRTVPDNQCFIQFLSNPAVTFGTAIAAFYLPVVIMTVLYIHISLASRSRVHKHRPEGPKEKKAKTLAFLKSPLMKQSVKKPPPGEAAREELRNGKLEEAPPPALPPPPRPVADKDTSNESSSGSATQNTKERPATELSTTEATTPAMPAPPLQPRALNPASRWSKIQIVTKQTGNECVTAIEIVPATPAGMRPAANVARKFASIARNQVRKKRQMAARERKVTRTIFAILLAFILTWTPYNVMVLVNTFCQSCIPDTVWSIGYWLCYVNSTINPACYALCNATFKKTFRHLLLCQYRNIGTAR
CHRM5 antagonist – antagonists of human muscarinic M5 receptor (CHRM5); inhibition, % at 3 µM; CHO-hM5 cells, Fluo-8 calcium fluorescence, ACh EC80; hit rate 0.59% among 360,000; P08912;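 active = inhibition above a per-plate cutoff, the mean of that plate's test compounds plus 3 SD, cut at about 27% in these data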;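 also: 0% = acetylcholine EC80 with DMSO and 100% = DMSO without agonist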
M4 PAM – positive allosteric modulators of human muscarinic M4 receptor; P08173; CHO-K1 hM4/Gqi5, Fluo-8 calcium fluorescence, ACh EC20; 0% = ACh EC20, 100% = maximal ACh; activation, % at 3 µM; hit rate 0.4% among 360,000; AID 624126;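 active = activation above its plate's cutoff, the mean activation of sample wells plus 3 SD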
CHRM4 antagonist – blocks acetylcholine activation of human M4 receptor. P08173. CHO-hM4 cells, ACh EC80, Fluo-8 calcium fluorescence. inhibition, % at 3 µM. hit rate 0.73% among 360,000. AID 624125;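 active = inhibition above its plate's cutoff, the mean inhibition of sample wells plus 3 SD, cut at about 27% in these data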;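 also: 0% = acetylcholine EC80 with DMSO and 100% = DMSO without agonist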
Numbers without * were called inactive. The list is not random: actives were taken first. Their share in the collection is about 1.9%.

For CCOC(=O)/C=c1\s/c(=C\c2ccc(C(F)(F)F)cc2)c(=O)n1CC(=O)NCc1ccco1 the results were M5 PAM 5, M5 ag 1, CHRM4 agonist 2, CHRM5 antagonist -10, M4 PAM 11 and CHRM4 antagonist -4.
Screening COc1ccccc1CNC(=O)c1c(N)n(CCCN2CCOCC2)c2nc3ccccc3nc12 returned M5 PAM -12, M5 ag 5, CHRM4 agonist 32, CHRM5 antagonist 25, M4 PAM -10 and CHRM4 antagonist 34*.
For COc1ccc(NC(=O)N(C)C[C@H]2Oc3c(NC(=O)Nc4ccc(C(F)(F)F)cc4)cccc3C(=O)N([C@H](C)CO)C[C@@H]2C)cc1 the results were M5 PAM -27, M5 ag 2, CHRM4 agonist 37*, CHRM5 antagonist 16, M4 PAM -6 and CHRM4 antagonist 29*.
CC(C)CCOc1ccc(C(=O)N2CCN(c3ncccn3)CC2)cc1 was read as M5 PAM 3, M5 ag -6, CHRM4 agonist 1, CHRM5 antagonist 10, M4 PAM -1 and CHRM4 antagonist -12.
Screening Cc1ccc(NC(=O)C2(C)CCN2Cc2csc3ccccc23)cc1 (stereo unspecified) returned M5 PAM -18, M5 ag -4, CHRM4 agonist -1, CHRM5 antagonist 7, M4 PAM -14 and CHRM4 antagonist 46*.
`CCCCOc1ccc(C(=O)NCC(=O)NCCCn2nc(C)cc2C)cc1` gave M5 PAM 4, M5 ag 2, CHRM4 agonist 0, CHRM5 antagonist -6, M4 PAM 2 and CHRM4 antagonist 1.
`CCOc1ccc(CCNC(=O)CS(=O)Cc2nc(-c3ccc(OC)c(OC)c3)oc2C)cc1OCC` (stereo unspecified) gave M5 PAM 3, M5 ag -4, CHRM4 agonist 1, CHRM5 antagonist 5, M4 PAM -1 and CHRM4 antagonist 10.
Screening CC(=O)NCC(=O)OC(C)C(=O)Nc1ccc(C(C)=O)cc1 (stereo unspecified) returned M5 PAM 25*, M5 ag 0, CHRM4 agonist 1, CHRM5 antagonist -5, M4 PAM 2 and CHRM4 antagonist -1.
CCn1c(=NC(=O)C2COc3ccccc3O2)sc2c(OC)ccc(OC)c21 (stereo unspecified) was read as M5 PAM -3, M5 ag -2, CHRM4 agonist -2, CHRM5 antagonist 5, M4 PAM -21 and CHRM4 antagonist 36*.
`Oc1nc(-c2ccc(Cl)cc2)n2ccncc12` gave M5 PAM -1, M5 ag -4, CHRM4 agonist 1, CHRM5 antagonist 11, M4 PAM 0 and CHRM4 antagonist -5.
Screening CC(C)c1ccc(NC(=O)CSc2nc(=O)n(CCN3CCOCC3)c3c2CCC3)cc1 returned M5 PAM -2, M5 ag -4, CHRM4 agonist 0, CHRM5 antagonist 8, M4 PAM 0 and CHRM4 antagonist 1.
Screening Cc1ccc2c(c1)sc[n+]2Cc1ccccc1 returned M5 PAM 21*, M5 ag 19, CHRM4 agonist -1, CHRM5 antagonist 10, M4 PAM -2 and CHRM4 antagonist 21.
`COc1ccccc1OCC(=O)Nc1ccc(CSc2ccccc2)cc1C` gave M5 PAM 49*, M5 ag 12, CHRM4 agonist 0, CHRM5 antagonist 0, M4 PAM 7 and CHRM4 antagonist 1.
CN(CCc1ccccn1)C(=O)CCNC(=O)Cn1cnc2ccccc2c1=O was read as M5 PAM 1, M5 ag 2, CHRM4 agonist 2, CHRM5 antagonist 6, M4 PAM 19* and CHRM4 antagonist -13.
Screening COc1c(C)cc(C(=O)C2CCCN(C(=O)c3snnc3C)C2)cc1C (stereo unspecified) returned M5 PAM -8, M5 ag 0, CHRM4 agonist 0, CHRM5 antagonist 3, M4 PAM -6 and CHRM4 antagonist 7.
Screening CCCCn1cnc2c(oc3ccccc32)c1=O returned M5 PAM -1, M5 ag -3, CHRM4 agonist 2, CHRM5 antagonist 2, M4 PAM -7 and CHRM4 antagonist 0.
For NC(=O)c1ccnc2c(O)cccc12 the results were M5 PAM -2, M5 ag 1, CHRM4 agonist 3, CHRM5 antagonist -1, M4 PAM 9 and CHRM4 antagonist 2.
For Cc1ccc(O)c(C(=O)c2cc(C#N)c(=O)n(-c3nccs3)c2)c1 the results were M5 PAM -17, M5 ag 34*, CHRM4 agonist 57*, CHRM5 antagonist 32*, M4 PAM -18 and CHRM4 antagonist 26.
For COc1ccc(CN2CCc3c([nH]c4ccccc34)C2)c(OC)c1C the results were M5 PAM -2, M5 ag -11, CHRM4 agonist 1, CHRM5 antagonist 17, M4 PAM -1 and CHRM4 antagonist 2.
C[C@H](CO)N1C[C@H](C)[C@@H](CN(C)S(=O)(=O)c2ccc(F)cc2)Oc2c(NS(=O)(=O)c3ccc(F)cc3)cccc2C1=O was read as M5 PAM -4, M5 ag 1, CHRM4 agonist 2, CHRM5 antagonist 3, M4 PAM -3 and CHRM4 antagonist -4.
CCOc1ccc(N(CC(=O)NC2CC3CCC2C3)S(=O)(=O)c2ccc(C)cc2)cc1 (stereo unspecified) was read as M5 PAM 2, M5 ag -5, CHRM4 agonist -1, CHRM5 antagonist 8, M4 PAM 22* and CHRM4 antagonist -14.
For CC1(C(=O)NS(=O)(=O)c2cccs2)CCN1C(=O)c1cccc(F)c1 (stereo unspecified) the results were M5 PAM -2, M5 ag 1, CHRM4 agonist 0, CHRM5 antagonist 12, M4 PAM 4 and CHRM4 antagonist -8.
Cc1cccc(-n2ncc3c(N4CCCC4)ncnc32)c1 was read as M5 PAM -4, M5 ag 1, CHRM4 agonist 6, CHRM5 antagonist 1, M4 PAM 23* and CHRM4 antagonist -3.
Screening Cc1ccc(/C=C/C(=O)NC2CCCCCCC2)o1 returned M5 PAM 2, M5 ag -2, CHRM4 agonist 0, CHRM5 antagonist 5, M4 PAM 28* and CHRM4 antagonist 7.
O=C1Cc2cc(S(=O)(=O)Nc3cccc([N+](=O)[O-])c3)cc3c2N1CCC3 was read as M5 PAM -2, M5 ag -2, CHRM4 agonist 2, CHRM5 antagonist 8, M4 PAM -7 and CHRM4 antagonist -5.
